Active and inactive are the calls of the source. The calls are words filed in the database; no cut-off is given here.
Tested on: Vaccinia virus
Assay: Antiviral activity against Vaccinia virus infected in HELF assessed as virus-induced cytopathogenicity at 20 to 100 uM after 4 days by microscopy
Type: functional, organism-based
Conditions: Orthopoxvirus vaccinia
Outline: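 Near-confluent MDCK (influenza) or confluent HEL monolayers were inoculated with 100 CCID50 of virus. After 1-h adsorption, residual virus was removed, and cells were incubated with fivefold serial dilutions of compound. Cytopathicity was scored microscopically once untreated infected controls reached complete CPE. Minimal cytotoxic concentration was read as microscopically visible alteration of cell morphology.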

`C[C@H](NC(=O)[C@]1(Cc2ccccc2)CCN1C(=O)OCC1c2ccccc2-c2ccccc21)C(N)=O` was tested, and the Activity was “inactive”.

Reference: ChEMBL document CHEMBL1671794, “Synthesis and SAR studies on azetidine-containing dipeptides as HCMV inhibitors” (Bioorg Med Chem, 2011)
